pEC50: −log10 of the molar value. Active and inactive are the calls of the source. The calls are words filed in the database; no cut-off is given here.
How the values were obtained:
[1] = Cytotoxicity against human SU86 cells co-cultured with human mesothelial cells at 10 uM after 4 hrs by firefly luciferase assay relative to control; type: functional
In short: (§1)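 Co-culture of luciferase-transduced cancer cells (puromycin/G418-selected retroviral pLuc) with confluent human mesothelial monolayers. Suspended cancer cells plus 10 µM compound (final) or DMSO were overlaid for 4 h. Non-adherent cells were washed off and surviving adherent cells quantified by firefly luciferase luminescence. Efficacy = treated/DMSO luminescence ratio; mean±SEM, n=3.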

[2] = Cytotoxicity against human BxPC3 cells co-cultured with human mesothelial cells at 10 uM after 4 hrs by firefly luciferase assay relative to control; type: functional, BXPC-3; in short: as §1
A2780 [3] = test: Cytotoxicity against human A2780 cells co-cultured with human mesothelial cells at 10 uM after 4 hrs by firefly luciferase assay relative to control; type: functional; in short: as §1
[4] = Cytotoxicity against human SKOV3 cells co-cultured with human mesothelial cells at 10 uM after 4 hrs by firefly luciferase assay relative to control; type: functional, SK-OV-3; in short: as §1
A2780 [5] = test: Cytotoxicity against human A2780 cells co-cultured with human mesothelial cells after 4 hrs by firefly luciferase assay relative to control; type: functional, cell-based; conditions: A2780, 4 h
In short: (§2)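 Luciferase-expressing cancer cells in suspension were treated with a series of compound concentrations or DMSO, overlaid on confluent human mesothelial monolayers for 4 h, and washed to remove non-adherent cells. Surviving adherent cells were read by luciferase luminescence relative to vehicle, and EC50 was derived from the concentration series.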

[6] = Cytotoxicity against human BxPC3 cells co-cultured with human mesothelial cells after 4 hrs by firefly luciferase assay relative to control; type: functional, cell-based; conditions: BXPC-3, 4 h; in short: as §2
[7] = Cytotoxicity against human SU86 cells co-cultured with human mesothelial cells after 4 hrs by firefly luciferase assay relative to control; type: functional, cell-based; in short: as §2
[8] = Cytotoxicity against human SKOV3 cells co-cultured with human mesothelial cells after 4 hrs by firefly luciferase assay relative to control; type: functional, cell-based; conditions: SK-OV-3, 4 h; in short: as §2
[9] = Glutathione reactivity assessed as reduction in detectable GSH level by Ellman's reagent-based assay
In short: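 Glutathione was measured with a commercial kit per the manufacturer's instructions, with TNB production rate proportional to GSH. Cell-free GSH was tested with compounds, and HT-29 luciferase cell lysates were assayed after compound exposure.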

HT-29 = test: Reduction of cellular GSH level in human HT-29 cells incubated for 30 mins followed by co-culturing with human mesothelial cells measured after 5 hrs by […]; type: functional, cell-based
A2780 [10] = test: Induction of apoptosis in human A2780 cells assessed as increased cellular levels of cleaved caspase 3 at 5 uM after 4 hrs by immunoblot analysis; type: functional, cell-based
In short: (§3)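 A2780 cells were suspended and allowed to adhere for 4 h with DMSO or test compound (5 µM in DMSO). Cells were collected and lysed, lysates normalised for total protein, and cleaved PARP and cleaved caspase 3 detected by immunoblot with actin as loading control. A sulfide analog served as negative control.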

A2780 [11] = test: Induction of apoptosis in human A2780 cells assessed as increased cellular levels of cleaved PARP at 5 uM after 4 hrs by immunoblot analysis; type: functional, cell-based; in short: as §3

SMILES | Ratio [1] | Ratio [2] | Ratio (A2780 [3]) | Ratio [4] | other results
CC(C)(c1ccc(S(=O)(=O)/C=C/C#N)cc1)c1nnc(Nc2ccccc2)o1 | 0.62 | 0.39 | 0.22 | 0.65 | 
COc1cccc(CNC(=O)C(C)(C)c2ccc(S(=O)(=O)/C=C/C#N)cc2)c1 | 0.3 | 0.09 | 0.03 | 0.25 | 
CC(C)(c1ccc(S(=O)(=O)/C=C/C#N)cc1)c1nc2ccccc2[nH]1 | 1.04 | 1.01 | 1.07 | 1.1 | 
CC(C)(C(=O)NCc1cccc(F)c1)c1ccc(S(=O)(=O)/C=C/C#N)cc1 | 0.24 | 0.17 | 0.05 | 0.3 | 
COc1ccccc1CNC(=O)C(C)(C)c1ccc(S(=O)(=O)/C=C/C#N)cc1 | 0.21 | 0.07 | 0.01 | 0.27 | 
N#C/C=C/S(=O)(=O)c1ccc(C2(C(=O)Nc3ccccc3)CCOCC2)cc1 | 0.92 | 0.85 | 0.87 | 0.97 | 
CC(C)(C)c1ccc2cc(S(=O)(=O)/C=C/C#N)ccc2n1 | 0.45 | 0.22 | 0.04 | 0.35 | 
N#C/C=C/S(=O)(=O)c1ccc(C2(C(=O)NC3CCCCC3)CC2)cc1 | 0.34 | 0.28 | 0.09 | 0.23 | 
Cc1ccc2oc(COc3ccc(S(=O)(=O)/C=C/C#N)cc3C(C)(C)C)nc2c1 | 0.56 | 0.24 | 0.09 | 0.36 | 
N#C/C=C/S(=O)(=O)c1ccc(C2(C(=O)NCc3ccc(F)cc3)CC2)cc1 | 0.64 | 0.34 | 0.06 | 0.43 | 
C[C@@H](NC(=O)C(C)(C)c1ccc(S(=O)(=O)/C=C/C#N)cc1)c1ccccc1 | 0.21 | 0.21 | 0.1 | 0.64 | 
Cc1ccc(O)c(NC(=O)COc2ccc(S(=O)(=O)/C=C/C#N)cc2C(C)(C)C)c1 | 0.38 | 0.1 | 0.05 | 0.24 | pEC50 (A2780 [5]): 5.62; pEC50 [6]: 5.42; pEC50 [7]: 5.10; pEC50 [8]: 5.18
COCCOCc1ccc(NC(=O)C(C)(C)c2ccc(S(=O)(=O)/C=C/C#N)cc2)cc1 | 0.66 | 0.4 | 0.26 | 0.6 | 
CC(C)(C(=O)NCc1ccc(-n2cccn2)cc1)c1ccc(S(=O)(=O)/C=C/C#N)cc1 | 0.49 | 0.48 | 0.34 | 0.84 | 
CC(C)(C(=O)N[C@H]1CCCCNC1=O)c1ccc(S(=O)(=O)/C=C/C#N)cc1 | 0.97 | 0.82 | 0.84 | 0.85 | 
CC(C)(C(=O)NCC#Cc1ccccc1)c1ccc(S(=O)(=O)/C=C/C#N)cc1 | 0.5 | 0.14 | 0.07 | 0.4 | 
CC(C)(C(=O)NCC(F)F)c1ccc(S(=O)(=O)/C=C/C#N)cc1 | 0.81 | 0.82 | 0.86 | 1.13 | 
CC(C)(C)c1cc(S(=O)(=O)/C=C/C#N)ccc1OCC(=O)O | 0.97 | 0.81 | 1.05 | 0.92 | 
CN(Cc1ccccc1)C(=O)C(C)(C)c1ccc(S(=O)(=O)/C=C/C#N)cc1 | 0.24 | 0.12 | 0.06 | 0.5 | Activity [9]: Active; Activity (HT-29): Active
Cc1cnc(C(C)(C)c2ccc(S(=O)(=O)/C=C/C#N)cc2)o1 | 0.37 | 0.09 | 0.03 | 0.26 | 
N#C/C=C/S(=O)(=O)c1ccc(C2(C(=O)NC3CCCCC3)CCOCC2)cc1 | 1 | 0.67 | 1.12 | 0.88 | 

SMILES | Ratio [1] | Ratio [2] | Ratio (A2780 [3]) | Ratio [4] | other results
C=CS(=O)(=O)c1ccc(C(C)(C)C)cc1 |  |  |  |  | Activity [9]: inactive; Activity (HT-29): inactive
CC(C)(c1ccc(S(=O)(=O)/C=C/C#N)cc1)c1nnc(C2CCCCC2)o1 | 0.27 | 0.13 | 0.02 | 0.28 | 
CN(Cc1ccc(F)cc1)C(=O)C(C)(C)c1ccc(S(=O)(=O)/C=C/C#N)cc1 | 0.23 | 0.11 | 0.02 | 0.22 | 
N#C/C=C/S(=O)(=O)c1ccc(C2(C(=O)NCc3ccc(Cl)cc3)CCC2)cc1 | 0.36 | 0.21 | 0.13 | 0.3 | 
C/C=C/S(=O)(=O)c1ccc(C(C)(C)C)cc1 |  |  |  |  | Activity [9]: inactive; Activity (HT-29): inactive
CC(C)(C(=O)NCCc1ccccc1)c1ccc(S(=O)(=O)/C=C/C#N)cc1 | 0.29 | 0.15 | 0.1 | 0.56 | 
N#C/C=C/S(=O)(=O)c1ccc(C2(C(=O)NCc3ccc(Cl)cc3)CCOCC2)cc1 | 0.66 | 0.3 | 0.46 | 0.71 | 
CC(C)(C(=O)N1CCCCC1)c1ccc(S(=O)(=O)/C=C/C#N)cc1 | 0.51 | 0.25 | 0.08 | 0.51 | 
N#C/C=C/S(=O)(=O)c1ccc(C2(C(=O)Nc3ccccc3)CCC2)cc1 | 0.35 | 0.12 | 0.17 | 0.39 | 
CC(C)(C(=O)NCc1ccc(F)cc1)c1ccc(S(=O)(=O)/C=C/C#N)cc1 | 0.18 | 0.23 | 0.11 | 0.6 | Activity [9]: Active; Activity (HT-29): Active
CC(C)(C(=O)NCc1ccccc1F)c1ccc(S(=O)(=O)/C=C/C#N)cc1 | 0.2 | 0.15 | 0.03 | 0.3 | 
CC(C)(C)c1cccc(S(=O)(=O)/C=C/C#N)c1 | 0.13 | 0.08 | 0.1 | 0.35 | 
C[C@H](NC(=O)C(C)(C)c1ccc(S(=O)(=O)/C=C/C#N)cc1)c1ccccc1 | 0.32 | 0.27 | 0.13 | 0.67 | 
CC(C)(C)c1cc(S(=O)(=O)/C=C/C#N)ccc1OCC(=O)NCc1ccc(F)cc1 | 0.28 | 0.1 | 0.02 | 0.23 | 
CC(C)(C(=O)NCc1ccc(S(C)(=O)=O)cc1)c1ccc(S(=O)(=O)/C=C/C#N)cc1 | 1.09 | 0.99 | 0.95 | 0.78 | 
CC(C)(C(=O)NC1CCCCC1)c1ccc(S(=O)(=O)/C=C/C#N)cn1 | 0.61 | 0.16 | 0.16 | 0.58 | 
CC(C)(C)c1ccc(S/C=C/C#N)cc1 |  |  |  |  | Activity (A2780 [10]): inactive; Activity (A2780 [11]): inactive
CC(C)(C(=O)Nc1ccccc1)c1ccc(S(=O)(=O)/C=C/C#N)cc1 | 0.52 | 0.22 | 0.17 | 0.55 | 
CC(C)(C(=O)NCc1ccc(S(N)(=O)=O)cc1)c1ccc(S(=O)(=O)/C=C/C#N)cc1 | 1.11 | 1 | 1 | 0.96 | 
CCNc1nnc(C(C)(C)c2ccc(S(=O)(=O)/C=C/C#N)cc2)o1 | 0.96 | 1.02 | 0.86 | 1.12 | 
COc1cccc(NC(=O)COc2ccc(S(=O)(=O)/C=C/C#N)cc2C(C)(C)C)c1 | 0.37 | 0.17 | 0.03 | 0.29 | 
